The subject of data set [1] is Histoplasma capsulatum. Description: Antifungal activity against Histoplasma capsulatum 26 by agar dilution assay. It is filed as functional. Put shortly: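 In vitro MIC against H. capsulatum strain 26 by standard agar dilution. Amphotericin B was run as the standard in each test.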
Background: In agar dilution the substance is mixed into plates at graded concentrations.

The test system of data set [2] is Histoplasma capsulatum. Nature of the data set: Antifungal activity against Histoplasma capsulatum infected in x-irradiated mouse assessed as prolongation of lifetime at 50 mg/kg, sc bid administered on day 0, 1 and 2 post infection. The settings on record: route subcutaneous. It is filed as functional. Put shortly:
(§1)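 Mice infected with H. capsulatum were dosed sc at 0 and 4 h postinfection on days 0, 1 and 2, six doses in total. Read-out was % extension of lifetime beyond untreated controls. Amphotericin B, dosed the same way, served as positive control.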

In data set [3] the test system is Histoplasma capsulatum. Nature of the data set: Antifungal activity against Histoplasma capsulatum infected in x-irradiated mouse assessed as prolongation of lifetime at 25 mg/kg, sc bid administered on day 0, 1 and 2 post infection. Format: functional. Particulars: route subcutaneous. The method in brief:
as §1

The subject of data set [4] is Histoplasma capsulatum. Nature of the data set: Antifungal activity against Histoplasma capsulatum infected in x-irradiated mouse assessed as prolongation of lifetime at 13 mg/kg, sc bid administered on day 0, 1 and 2 post infection. It is filed as functional. The settings on record: route subcutaneous. The method in brief:
as §1

The test system of data set [5] is Histoplasma capsulatum. Nature of the data set: Antifungal activity against Histoplasma capsulatum infected in x-irradiated mouse assessed as prolongation of lifetime at 40 mg/kg, sc bid administered on day 0, 1 and 2 post infection. The settings on record: route subcutaneous. Format: functional. The method in brief:
as §1

Data set [6] concerns Histoplasma capsulatum. Description: Antifungal activity against Histoplasma capsulatum infected in x-irradiated mouse assessed as prolongation of lifetime at 20 mg/kg, sc bid administered on day 0, 1 and 2 post infection. The settings on record: route subcutaneous. Format: functional. Put shortly: as §1
Data set [7] has as its system Histoplasma capsulatum. Description: Antifungal activity against Histoplasma capsulatum infected in x-irradiated mouse assessed as prolongation of lifetime at 10 mg/kg, sc bid administered on day 0, 1 and 2 post infection. Format: functional. The settings on record: route subcutaneous. The method in brief:
as §1

Data set [8] concerns Histoplasma capsulatum. Nature of the data set: Antifungal activity against Histoplasma capsulatum infected in x-irradiated mouse assessed as prolongation of lifetime at 6 mg/kg, sc bid administered on day 0, 1 and 2 post infection. Format: functional. The settings on record: route subcutaneous. The method in brief: as §1
In data set [9] the test system is Mus musculus. Nature of the data set: Toxicity in mouse at 50 mg/kg, sc bid. It is filed as organism-based. Also noted: dose 50 mg/kg, route subcutaneous. The settings on record: in vivo.
The subject of data set [10] is Mus musculus. Description: Toxicity in ip dosed mouse. Format: organism-based. Particulars: in vivo.
In data set [11] the test system is Candida albicans. Description: Antifungal activity against Candida albicans by disk-plate assay. Format: functional, organism-based.
For data set [12], the system named is Candida albicans. Nature of the data set: Antifungal activity against Candida albicans infected in mouse. It is filed as functional, organism-based.

Converted amounts (≈) assume the structure as drawn. The source made the active and inactive calls. The calls are words filed in the database; no cut-off is given here.

`Cc1ccc(SSCC(=O)O)cc1` came in with an MIC in the data set with Histoplasma capsulatum [1] of 20 µg/mL (≈ 93.3 µM). For the same compound, the Activity in the data set with Histoplasma capsulatum [2] was 0%; in the data set on Histoplasma capsulatum [3] it was -6%; in the data set on Histoplasma capsulatum [4] it was 17%.

`C[C@@H]1[C@H](O)[C@@H](C)/C=C/C=C/C=C/C=C/C=C/C=C/C=C/[C@H](O[C@@H]2O[C@H](C)[C@@H](O)[C@H](N)[C@@H]2O)C[C@@H]2O[C@](O)(C[C@@H](O)C[C@@H](O)[C@H](O)CC[C@@H](O)C[C@@H](O)CC(=O)O[C@H]1C)C[C@H](O)[C@H]2C(=O)O` [AMPHOTERICIN B] returned an MIC in the data set with Histoplasma capsulatum [1] of 0.0625 µg/mL (≈ 0.0676 µM). Besides, the results for the Activity with Histoplasma capsulatum [2] and in the data set on Histoplasma capsulatum [3] were 70% and 58%, respectively.

As to `CC(C)(C)SSC(=S)N1CCOCC1`, the MIC against Histoplasma capsulatum [1] is above 40 µg/mL. Moreover, the Activity in the data set on Histoplasma capsulatum [5] was 11%; in the data set on Histoplasma capsulatum [6], 5%; with Histoplasma capsulatum [7] it was -4%.

In the data set on Histoplasma capsulatum [1], `CCSSC(=S)N1CCOCC1` displayed an MIC of 10 µg/mL (≈ 44.8 µM). Moreover, the Activity is reported as 5% in the data set on Histoplasma capsulatum [3], 5% with Histoplasma capsulatum [4], 5% in the data set with Histoplasma capsulatum [8] and “Toxic” with Mus musculus [9].

For the compound `S=C(SSC(=S)N1CCOCC1)N1CCOCC1`, the MIC in the data set on Histoplasma capsulatum [1] was 40 µg/mL (≈ 123 µM). Besides, the Activity in the data set on Histoplasma capsulatum [3] was 5%; in the data set with Histoplasma capsulatum [4], 5%; in the data set with Histoplasma capsulatum [8] it was 5%; in the data set with Mus musculus [9], “Toxic”.

As to `CCCCCCCCCCN1CCSSC1=S`, the MIC against Histoplasma capsulatum [1] was above 10 µg/mL. Also, the Activity with Mus musculus [10] was 0.1 g/kg.

`O=C(O)c1ccccc1SSC(=S)N1CCOCC1` had an MIC with Histoplasma capsulatum [1] above 10 µg/mL. The Activity in the data set on Histoplasma capsulatum [2] is -7%; in the data set on Histoplasma capsulatum [3], -5%; in the data set on Histoplasma capsulatum [4], -2%; with Mus musculus [10] it was 0.1 g/kg.

`Cc1ccc(SSC(=S)N2CCOCC2)cc1` registered an MIC with Histoplasma capsulatum [1] of 40 µg/mL (≈ 140 µM). Moreover, the Activity with Histoplasma capsulatum [2] stood at 9%; in the data set with Histoplasma capsulatum [3], 0%; with Histoplasma capsulatum [4] it was 5%.

In the data set on Histoplasma capsulatum [1], `S=C1SSCCN1CCCCC1CCCCC1` had a minimal inhibitory concentration (MIC) of 10 µg/mL (≈ 34.5 µM). Moreover, the Activity with Mus musculus [10] came out at 0.1 g/kg.

In the case of `COc1ccc(C(=S)SSc2ccc(C)cc2)cc1`, in the data set on Histoplasma capsulatum [1], the MIC came to 20 µg/mL (≈ 65.3 µM). The values for the Activity in the data set on Histoplasma capsulatum [2], in the data set on Histoplasma capsulatum [3] and in the data set on Histoplasma capsulatum [4] were -2%, 7% and 2%, respectively.

`COc1ccc(CSSCCCCS(=O)[O-])cc1.[Na+]`: 20 µg/mL was the least that counted as inhibitory in the data set with Histoplasma capsulatum [1] (MIC). The Activity with Histoplasma capsulatum [2] is given as 9%; with Histoplasma capsulatum [3], -19%; in the data set with Histoplasma capsulatum [4] it was -2%.

Take `CN(C)C(=S)SSc1ccccc1C(=O)O`: the MIC against Histoplasma capsulatum [1] is below 1 µg/mL. For the same compound, the Activity in the data set on Mus musculus [10] was found to be 0.1 g/kg.

As to `CN(C)C(=S)SSc1ccc(Cl)cc1`, in the data set on Histoplasma capsulatum [1], the MIC is 5 µg/mL (≈ 19 µM). Further, the Activity in the data set on Histoplasma capsulatum [2] is 11%; in the data set on Histoplasma capsulatum [3], 13%; in the data set on Histoplasma capsulatum [4], -14%; in the data set with Mus musculus [10], 1 g/kg. Further, the outcome with Candida albicans [11] was Active. For the same compound, in the data set with Candida albicans [12], the outcome was inactive.

Take `Cc1ccc(SSCCN)cc1.Cl`: the minimal inhibitory concentration (MIC) against Histoplasma capsulatum [1] is above 20 µg/mL. Besides, the Activity came to 9% in the data set with Histoplasma capsulatum [2], 0% in the data set on Histoplasma capsulatum [3] and 4% in the data set with Histoplasma capsulatum [4].

In turn, `S=C(SSc1ccccc1)N1CCOCC1` showed an MIC in the data set on Histoplasma capsulatum [1] of 40 µg/mL (≈ 147 µM). The Activity in the data set on Histoplasma capsulatum [3] was 9%; in the data set with Histoplasma capsulatum [4] it was 11%; with Histoplasma capsulatum [8], 5%; in the data set on Mus musculus [9] it was “Toxic”.

As for `Cc1ccc(SSCCCCS(=O)[O-])cc1.[Na+]`, the MIC in the data set with Histoplasma capsulatum [1] is 20 µg/mL. The Activity in the data set with Histoplasma capsulatum [2] was -21%; in the data set with Histoplasma capsulatum [3] it was -6%; with Histoplasma capsulatum [4], 15%.

Broadly, the MIC is the lowest concentration found to suppress growth. Read a low MIC as inhibition by little substance.

(Values after ChEMBL document CHEMBL3244357, “Biologically oriented organic sulfur chemistry. 15. Organic disulfides and related substances. 41. Inhibition of the fungal pathogen Histoplasma capsulatum by some organic disulfides” (J Med Chem, 1977).)
